Here are results for 73 compounds from ChEMBL document CHEMBL1131195, “Antileishmanial chalcones: statistical design, synthesis, and three-dimensional quantitative structure-activity relationship analysis” (J Med Chem, 1998).

Structures are written as SMILES. pIC50: −log10 of the molar value.

One experiment deals with Leishmania donovani. Briefly: Tested in vitro for anti-leishmanial activity against Leishmania donovani. Format: functional, organism-based. The gist of the method:
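In vitro assay using Leishmania donovani promastigotes incubated with increasing chalcone concentrations, with inhibition of parasite proliferation as the read-out.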

A short description of experiment [1]: Inhibitory activity against phytohemagglutininin A-induced proliferation of human lymphocytes. It counts as functional. The gist of the method:
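Human lymphocytes stimulated with phytohemagglutinin A were incubated in vitro with increasing concentrations of each chalcone, and inhibition of their proliferation was measured.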

A short description of experiment [2]: Inhibitory activity against phytohemagglutininin A-induced proliferation of human lymphocytes; Not tested due to low solubility. It counts as functional.

As usually defined, the pIC50 is the IC50 on a negative log10 scale, so that one unit is a factor of ten. The low end stands for a high IC50, the high end for a low IC50. Turning to `COc1ccc(C(=O)/C=C/c2ccc(Cl)cc2Cl)c(OC)c1OC`, the pIC50 in the experiment with Leishmania donovani was 5.20; in experiment [1] it was 5.11.
Taken in the same sequence, the figures for `COc1ccc(C(=O)/C=C/c2ccc(F)cc2F)c(OC)c1` were 4.57 and 4.92.
Taken in the same sequence, the figures for `CN(C)c1ccc(/C=C/C(=O)c2ccc(O)cc2)cc1` were 4.10 and 3.89.
As to `CCCCOc1ccc(C(=O)/C=C/c2ccc(OC)cc2OC)cc1`, the IC50 result in experiment [2] is given as “Not Active”. In addition, the pIC50 in the experiment with Leishmania donovani was 4.02.
For `C=CCOc1ccc(C(=O)/C=C/c2cccc(OC)c2OC)cc1`, the pIC50 in the experiment on Leishmania donovani is 4.31; in experiment [1], 4.02.
The corresponding values for `COc1cc(/C=C/C(=O)c2ccc([N+](=O)[O-])cc2)cc(OC)c1` are 4.80 and 4.70.
The corresponding values for `CCCCOc1ccccc1C(=O)/C=C/c1cc(OC)cc(OC)c1` are 5.14 and 4.89.
The corresponding values for `C=CCOc1ccc(C(=O)/C=C/c2c(OC)cccc2OC)cc1` are 4.09 and 4.02.
In the case of `COc1cccc(/C=C/C(=O)c2ccc(O)cc2)c1OC`, the results for the pIC50 (in the experiment with Leishmania donovani; in experiment [1]) were 4.05 and 4.15, respectively.
The corresponding values for `COc1ccc(C(=O)/C=C/c2ccccc2[N+](=O)[O-])c(OC)c1OC` are 5.23 and 5.15.
Turning to `COc1cccc(OC)c1/C=C/C(=O)c1ccc(O)cc1`, the pIC50 in the experiment with Leishmania donovani was 4.09; in experiment [1], 4.22.
The corresponding values for `COc1ccc(/C=C/C(=O)c2ccc(F)cc2F)c(OC)c1` are 4.59 and 4.13.
Taken in the same sequence, the figures for `COc1ccc(/C=C/C(=O)c2ccccc2O)c(OC)c1` were 4.46 and 3.84.
Taken in the same sequence, the figures for `COc1cc(O)ccc1/C=C/C(=O)c1ccc(N(C)C)cc1` were 4.31 and 3.95.
With `COc1cc(/C=C/C(=O)c2ccccc2O)cc(OC)c1`, the pIC50 is 5.42 in the experiment with Leishmania donovani and 5.09 in experiment [1].
The corresponding values for `COc1cc(/C=C/C(=O)c2ccc(O)cc2)cc(OC)c1` are 4.92 and 4.85.
Taken in the same sequence, the figures for `COc1cc(/C=C/C(=O)c2ccccc2F)cc(OC)c1` were 5.46 and 5.22.
The corresponding values for `COc1ccc(OC)c(C(=O)/C=C/c2ccc(Cl)cc2Cl)c1` are 5.11 and 5.24.
Consider `COc1cc(/C=C/C(=O)c2cccc(O)c2)cc(OC)c1`, for which the pIC50 in the experiment with Leishmania donovani was 5.43; in experiment [1] it was 5.49.
Taken in the same sequence, the figures for `COc1ccc(/C=C/C(=O)c2ccccc2Br)c(OC)c1` were 4.85 and 4.46.
The corresponding values for `COc1cc(OC)c(OC)cc1/C=C/C(=O)c1ccc(O)cc1` are 4.80 and 4.55.
Taken in the same sequence, the figures for `COc1ccc(/C=C/C(=O)c2ccccc2)c(OC)c1` were 4.82 and 4.32.
Take `C=CCOc1ccc(C(=O)/C=C/c2cc(OC)c(OC)c(OC)c2)cc1`: the pIC50 is 4.39 with Leishmania donovani and 4.52 in experiment [1].
Taken in the same sequence, the figures for `COc1ccc(/C=C/C(=O)c2cccc(Br)c2)c(OC)c1` were 4.80 and 4.43.
Take `COc1ccc(/C=C/C(=O)c2ccccc2OC)c(OC)c1`: the figures for the pIC50 (in the experiment on Leishmania donovani; in experiment [1]) were 4.80 and 4.59, respectively.
In the experiment with Leishmania donovani, `CCCCOc1ccc(C(=O)/C=C/c2c(OC)cccc2OC)cc1` had a pIC50 of 3.98.
With `CCCCOc1cccc(C(=O)/C=C/c2ccc(OC)cc2OC)c1`, the pIC50 was 4.70 in the experiment on Leishmania donovani and 4.19 in experiment [1].
Taken in the same sequence, the figures for `COc1ccc(C(=O)/C=C/c2ccc(F)c(F)c2)c(OC)c1` were 4.80 and 5.28.
For `COc1cccc(C(=O)/C=C/c2ccc(OC)cc2OC)c1`, the pIC50 is 4.74 in the experiment on Leishmania donovani and 4.38 in experiment [1].
The corresponding values for `CCCCOc1ccccc1/C=C/C(=O)c1ccc(OC)c(OC)c1OC` are 4.59 and 4.28.
Taken in the same sequence, the figures for `O=C(/C=C/c1ccc([N+](=O)[O-])cc1)c1ccc([N+](=O)[O-])cc1` were 4.59 and 4.29.
Regarding `COc1ccc(C(=O)/C=C/c2cccc(Oc3ccccc3)c2)c(OC)c1OC`, the results for the pIC50 (with Leishmania donovani; in experiment [1]) were 5.06 and 4.77, respectively.
For `COc1ccc(C(=O)/C=C/c2ccc([N+](C)(C)C)cc2)c(OC)c1OC`, the pIC50 in the experiment on Leishmania donovani was 4.68; in experiment [1] it was 4.46.
Consider `COc1ccc(C(=O)/C=C/c2cccc(N(C)C)c2)c(OC)c1OC`, for which the pIC50 in the experiment on Leishmania donovani was 4.70; in experiment [1], 4.59.
Taken in the same sequence, the figures for `O=C(/C=C/c1ccccc1)c1ccc(F)cc1` were 4.82 and 4.64.
As for `COc1ccc(C(=O)/C=C/c2ccccc2O)c(OC)c1OC`, the pIC50 in the experiment on Leishmania donovani was 5.03; in experiment [1] it was 5.05.
Take `O=C(/C=C/c1ccc(Oc2ccccc2)cc1)c1ccc(F)cc1`: the pIC50 in the experiment with Leishmania donovani is 4.38; in experiment [1], 4.48.
Taken in the same sequence, the figures for `COc1ccc(/C=C/C(=O)c2cccc([N+](=O)[O-])c2)c(OC)c1` were 5.07 and 4.74.
Taken in the same sequence, the figures for `COc1cc(OC)c(/C=C/C(=O)c2ccc(O)cc2)c(OC)c1` were 3.97 and 4.36.
Taken in the same sequence, the figures for `COc1ccc(C(=O)/C=C/c2ccc(C#N)cc2)c(OC)c1OC` were 5.07 and 5.27.
Consider `CCCCCCc1cc(/C=C/C(=O)c2ccc(O)cc2)c(OC)cc1O`, for which the negative-log IC50 (pIC50) is 5.01 with Leishmania donovani and 4.34 in experiment [1].
Taken in the same sequence, the figures for `COc1cc(/C=C/C(=O)c2ccccc2[N+](=O)[O-])cc(OC)c1` were 5.47 and 5.43.
`CCCCOc1ccc(C(=O)/C=C/c2cc(OC)cc(OC)c2)cc1`: the pIC50 in the experiment on Leishmania donovani was 4.46; in experiment [1], 4.28.
The corresponding values for `COc1cc(/C=C/C(=O)c2cccc(F)c2)cc(OC)c1` are 5.26 and 5.04.
The corresponding values for `C=CCOc1ccc(C(=O)/C=C/c2ccc(OC)c(OC)c2)cc1` are 4.22 and 4.29.
The corresponding values for `C=CCOc1ccc(C(=O)/C=C/c2cc(OC)ccc2OC)cc1` are 4.14 and 4.26.
Regarding `CCCCCCOc1ccc(C(=O)/C=C/c2ccccc2)cc1`, the figures for the negative-log IC50 (pIC50) (in the experiment on Leishmania donovani; in experiment [1]) were 4.21 and 4.00, respectively.
Taken in the same sequence, the figures for `CCCc1cc(/C=C/C(=O)c2ccc(O)cc2)c(OC)cc1O` were 4.59 and 4.39.
The corresponding values for `COc1cc(/C=C/C(=O)c2ccc(OC)c(OC)c2OC)cc(OC)c1` are 5.08 and 5.06.
On to `C=CCOc1ccc(C(=O)/C=C/c2cc(OC)c(CCCCCC)c(OC)c2)cc1`, for which the figures for the pIC50 (in the experiment on Leishmania donovani; in experiment [1]) were 4.72 and 4.82, respectively.
As to `O=C(/C=C/c1ccc(F)cc1)c1ccc(C2CCCCC2)cc1`, the pIC50 with Leishmania donovani is 4.57; in experiment [1] it was 4.13.
The corresponding values for `COc1ccc(C(=O)/C=C/c2cccc(F)c2)c(OC)c1OC` are 5.01 and 5.19.
For `COc1cc(/C=C/C(=O)c2ccc(C3CCCCC3)cc2)cc(OC)c1`, the pIC50 in the experiment on Leishmania donovani is 4.51; in experiment [1], 4.41.
For the compound `COc1ccc(C(=O)/C=C/c2cccc([N+](=O)[O-])c2)c(OC)c1OC`, the pIC50 with Leishmania donovani was 4.77; in experiment [1], 4.44.
The corresponding values for `COc1c(/C=C/C(=O)c2ccc(O)cc2)ccc(O)c1C` are 4.66 and 4.57.
The corresponding values for `C=CCOc1ccc(C(=O)/C=C/c2cc(OCC=C)ccc2OCC=C)cc1` are 4.42 and 4.21.
Taken in the same sequence, the figures for `COc1cc(/C=C/C(=O)c2ccccc2N(C)C)cc(OC)c1` were 5.14 and 5.24.
Turning to `COc1cc(O)cc(C)c1/C=C/C(=O)c1ccc(O)cc1`, the pIC50 was 4.41 with Leishmania donovani and 4.28 in experiment [1].
The corresponding values for `O=C(/C=C/c1ccc(F)cc1)c1ccc(F)cc1` are 4.82 and 4.66.
In the case of `COc1ccc(OC)c(/C=C/C(=O)c2ccc(O)cc2)c1`, the pIC50 is 4.64 with Leishmania donovani and 4.66 in experiment [1].
The corresponding values for `C=CCOc1ccc(C(=O)/C=C/c2cc(OC)cc(OC)c2)cc1` are 4.57 and 4.60.
The corresponding values for `COc1ccc(/C=C/C(=O)c2ccc(O)cc2)c(OC)c1` are 4.32 and 4.15.
On to `COc1cc(/C=C/C(=O)c2cccc(N(C)C)c2)cc(OC)c1`, for which the figures for the pIC50 (in the experiment with Leishmania donovani; in experiment [1]) were 5.24 and 5.30, respectively.
For `C=CCOc1ccccc1C(=O)/C=C/c1ccc(OC)cc1OC`, the IC50 result in experiment [2] was “Not Active”. In the experiment on Leishmania donovani, this compound had a pIC50 of 5.30.
For the compound `COc1ccc(C(=O)/C=C/c2ccccc2F)c(OC)c1OC`, the pIC50 is 4.82 in the experiment with Leishmania donovani and 4.96 in experiment [1].
The corresponding values for `O=C(/C=C/c1ccccc1)c1ccc(O)cc1` [4'-HYDROXYCHALCONE] are 4.80 and 4.55.
Taken in the same sequence, the figures for `O=C(/C=C/c1ccc(O)cc1)c1ccc(O)cc1` [4,4'-DIHYDROXYCHALCONE] were 4.08 and 4.23.
Regarding `COc1ccc(/C=C/C(=O)c2ccc(OC)cc2)cc1` [4,4'-DIMETHOXYCHALCONE], the pIC50 with Leishmania donovani was 3.97; in experiment [1], 3.95.
The corresponding values for `O=C(/C=C/c1ccc(O)c(O)c1)c1ccc(O)cc1O` [BUTEIN] are 4.18 and 4.80.
Taken in the same sequence, the figures for `O=C(/C=C/c1ccccc1)c1ccccc1` [CHALCONE] were 4.70 and 4.68.
The corresponding values for `COc1cc(O)ccc1/C=C/C(=O)c1ccc(O)cc1` [ECHINATIN] are 4.17 and 4.03.
As for `COc1cc(/C=C/C(=O)c2ccc(O)cc2O)ccc1O` [HOMOBUTEIN], the figures for the pIC50 (in the experiment with Leishmania donovani; in experiment [1]) were 4.80 and 4.51, respectively.
Consider `C=CC(C)(C)c1cc(/C=C/C(=O)c2ccc(O)cc2)c(OC)cc1O` [LICOAGROCHACONE A], for which the figures for the pIC50 (in the experiment on Leishmania donovani; in experiment [1]) were 4.89 and 4.32, respectively.
